For twelve compounds, survival and Activity results are on record in ChEMBL document CHEMBL1143020, “Antimalarial activity of 1-aryl-3,3-dialkyltriazenes” (2007).

Bounds are passed on as bounds.

Common to all, as to type: functional
Assay [1] has as its system Mus musculus. The assay can be described thus: Survival rate in Plasmodium berghei NK65 infected JCL-ICR mice (Mus musculus) at 100 mg/kg body weight after 14 days. The note with it: 336 h. The gist of the method: (§1)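 Female JCL-ICR mice (4–5 weeks), 5 per group, were infected i.p. on day 0 with 0.2 mL of a 1:100 saline dilution of donor-mouse blood (3.3×10^6 parasitized erythrocytes). Triazenes were dosed at 100 mg/kg in 5% gum arabic or corn oil, and chloroquine at 50 mg/kg, twice, at 2 and 48 h post-infection. Controls got 5% gum arabic. Mice were monitored daily, with survival rate at day 14.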

In assay [2] the test system is Plasmodium berghei. The assay can be described thus: Antimalarial activity as parasitaemia after 3 days against Plasmodium berghei NK65 infected JCL-ICR mice (Mus musculus) at 100 mg/kg. An outline of the steps: (§2)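 Female mice aged 4–5 weeks, 5 per group, were infected ip on day 0 with 0.2 mL of 1:100 donor blood in saline (3.3×10^6 parasitized erythrocytes). 100 mg/kg was given twice, at 2 and 48 h post-infection, in 5% gum arabic/saline (solids) or corn oil (oils). Tail-blood thin smears on days 3, 7 and 14 were methanol-fixed and Giemsa-stained (2%, 2 h). % infected erythrocytes was counted microscopically.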

Assay [3] concerns Plasmodium berghei. The assay can be described thus: Antimalarial activity as parasitaemia after 7 days against Plasmodium berghei NK65 infected JCL-ICR mice (Mus musculus) at 100 mg/kg. The gist of the method: as §2
The test system of assay [4] is Plasmodium berghei. As to the kind of experiment: Antimalarial activity as parasitaemia after 14 days against Plasmodium berghei NK65 infected JCL-ICR mice (Mus musculus) at 100 mg/kg. The gist of the method:
as §2

Assay [5] has as its system Mus musculus. As to the kind of experiment: Survival rate in Plasmodium berghei NK65 infected JCL-ICR mice (Mus musculus) at 50 mg/kg body weight after 14 days. As to conditions: 336 h. An outline of the steps:
as §1

Assay [6] concerns Plasmodium berghei. The assay can be described thus: Antimalarial activity as parasitaemia after 7 days against Plasmodium berghei NK65 infected JCL-ICR mice (Mus musculus) at 50 mg/kg. An outline of the steps: (§3)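 Chloroquine reference arm: 5 female mice aged 4–5 weeks per group, infected ip on day 0 with 0.2 mL of 1:100 diluted donor blood (3.3×10^6 parasitized erythrocytes). 50 mg/kg was given at 2 and 48 h post-infection. On days 7 and 14, tail-blood smears were methanol-fixed and stained with 2% Giemsa for 2 h, and % parasitized erythrocytes was scored by microscopy.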

Assay [7] relates to Plasmodium berghei. As to the kind of experiment: Antimalarial activity as parasitaemia after 14 days against Plasmodium berghei NK65 infected JCL-ICR mice (Mus musculus) at 50 mg/kg. An outline of the steps:
as §3

On to `Cc1cc(C)c(/N=N/N(C)C)c(C)c1`, for which the survival at 100 mg/kg in the assay with Mus musculus [1] is 40%. The Activity in the assay with Plasmodium berghei [2] was 4.4%; in the assay with Plasmodium berghei [3], 12.4%; with Plasmodium berghei [4], 73.3%.

For the compound `Cc1cc(C)c(/N=N/N2CCCCC2)c(C)c1`, the survival at 100 mg/kg with Mus musculus [1] came out at 0%. Moreover, the figures for the Activity in the assay on Plasmodium berghei [2] and in the assay on Plasmodium berghei [3] were 4.2% and 76.4%, respectively.

In turn, `CN(C)/N=N/c1ccc(Cl)cc1` returned a survival at 100 mg/kg in the assay with Mus musculus [1] of 60%. The values for the Activity in the assay on Plasmodium berghei [2], in the assay on Plasmodium berghei [3] and in the assay with Plasmodium berghei [4] were 4.8%, 27% and 62.5%, respectively.

For the compound `CCN(CC)CCCC(C)Nc1ccnc2cc(Cl)ccc12` (configuration not stated) [CHLOROQUINE], the survival at 50 mg/kg in the assay on Mus musculus [5] stood at 100%. Besides, the results for the Activity with Plasmodium berghei [6] and in the assay on Plasmodium berghei [7] were less than 1% and 8.5%, respectively.

Compound `FC(F)(F)c1ccc(/N=N/N2CCCCC2)cc1` had a survival at 100 mg/kg in the assay with Mus musculus [1] of 0%. For the same compound, the Activity with Plasmodium berghei [2] was found to be 2.3%; in the assay on Plasmodium berghei [3] it was 44.6%.

In the assay on Mus musculus [1], `Cc1cccc(C)c1/N=N/N(C)C` displayed a survival at 100 mg/kg of 0%. Moreover, the Activity with Plasmodium berghei [2] turned out to be 1.7%; with Plasmodium berghei [3], 53.9%.

In the case of `FC(F)(F)c1ccc(/N=N/N2CCCC2)cc1`, the survival at 100 mg/kg with Mus musculus [1] worked out at 0%. Besides, the Activity in the assay with Plasmodium berghei [2] was found to be 2.9%; in the assay on Plasmodium berghei [3], 66.3%.

In the assay with Mus musculus [1], `Cc1cccc(C)c1/N=N/N1CCCCC1` returned a survival at 100 mg/kg of 0%. Further, the results for the Activity in the assay with Plasmodium berghei [2] and in the assay with Plasmodium berghei [3] were 4.2% and 76.4%, respectively.

Regarding `Cc1cc(C)c(/N=N/N2CCCC2)c(C)c1`, in the assay with Mus musculus [1], the survival at 100 mg/kg is 60%. Moreover, the Activity with Plasmodium berghei [2] is given as 4.1%; with Plasmodium berghei [3], 38.5%; in the assay with Plasmodium berghei [4], 74.6%.

`Cc1cccc(C)c1/N=N/N1CCCC1`: the survival at 100 mg/kg with Mus musculus [1] was 40%. For the same compound, the Activity stood at 5.6% in the assay on Plasmodium berghei [2], 54.6% in the assay with Plasmodium berghei [3] and 81.7% in the assay with Plasmodium berghei [4].

Turning to `CN(C)/N=N/c1ccc(F)cc1`, the survival at 100 mg/kg with Mus musculus [1] is 20%. The figures for the Activity in the assay with Plasmodium berghei [2], in the assay on Plasmodium berghei [3] and in the assay with Plasmodium berghei [4] were 1.7%, 53.5% and 60.4%, respectively.

For `CN(C)/N=N/c1ccc(C(F)(F)F)cc1`, the survival at 100 mg/kg in the assay on Mus musculus [1] was determined as 80%. The results for the Activity in the assay on Plasmodium berghei [2], with Plasmodium berghei [3] and with Plasmodium berghei [4] were 4.8%, 17.6% and 67.9%, respectively.
